# Source: PubChem
# Scp1 inh = Scp-1 phosphatase inhibitors, primary screen, biochemical, colorimetric, uHTS. AID 493091, 2011. Recombinant Scp1, phosphopeptide, malachite green phosphate absorbance. Carboxy-terminal domain RNA polymerase II polypeptide A small phosphatase 1 (Homo …. 0.88% of 340,000 active. inhibition, % at 20 µM;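 active = inhibition above about 50% at 20 µM, limit read from the data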;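 also: plate controls were DMSO wells with enzyme for no effect and wells lacking enzyme for full effect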
# Target sequence (Q9GZU7 76-261 limits assumed): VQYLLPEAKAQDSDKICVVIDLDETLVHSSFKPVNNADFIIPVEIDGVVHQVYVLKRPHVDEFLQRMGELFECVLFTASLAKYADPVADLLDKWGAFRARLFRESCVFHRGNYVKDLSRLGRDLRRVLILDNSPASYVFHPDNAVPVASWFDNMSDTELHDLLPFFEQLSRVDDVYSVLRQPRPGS
#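 assay system = SCP-1 phosphatase catalytic domain, residues 76-261 | buffer or medium = 50 mM Tris acetate pH 5.5, 0.005% Tween-20, 10 mM MgCl2 | incubation = enzyme reaction 45 min at room temperature, colour 5 min, stabilisation 30 min | signal = Phosphate-binding colour reagent, absorbance read at 630 nm | measure = % inhibition at 20 µM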
# STEP inh = STEP phosphatase inhibitors, primary screen, biochemical, fluorescence intensity, uHTS. 0.25% of 360,000 active. Tyrosine-protein phosphatase non-receptor type 5 (Homo sapiens), P54829. AID 588621, 2011. inhibition, % at 20 µM. recombinant STEP, OMFP fluorogenic substrate;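 active = inhibition at 20 µM, scaled per plate between control wells, above about 37%, limit read from the data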;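 also: 0% = DMSO with enzyme and substrate and 100% = substrate only without enzyme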
#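 Material: STEP (striatal-enriched tyrosine phosphatase) enzyme, cell-free | Medium: 50 mM Bis-Tris pH 6.0 with 2.5 mM DTT and 0.005% Tween 20 | Read-out: Percent inhibition scaled to no-enzyme and uninhibited-enzyme controls, plate-pattern corrected | Signal: Fluorescence read at 480 nm ex / 540 nm em | Times: 20 min reaction, room temperature, in the dark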
# LMPTP block = LMPTP phosphatase inhibitors, primary screen, biochemical, fluorescence intensity, uHTS. 0.22% of 360,000 active. Low molecular weight phosphotyrosine protein phosphatase (Homo sapiens), P24666. recombinant LMPTP-A, OMFP fluorogenic substrate. inhibition, % at 20 µM;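 active = compounds that cut the enzyme signal by at least half of the control window in the single-dose screen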;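 also: plate controls were DMSO wells with enzyme plus substrate for no effect and substrate without enzyme for full effect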
# Target sequence (P24666 whole entry, looked up): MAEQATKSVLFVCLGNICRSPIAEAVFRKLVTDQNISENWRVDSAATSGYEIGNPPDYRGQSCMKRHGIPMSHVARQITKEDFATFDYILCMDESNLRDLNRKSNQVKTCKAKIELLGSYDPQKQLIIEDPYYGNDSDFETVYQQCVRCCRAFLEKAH
#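 Test system: LMPTP-A phosphatase enzyme; input: 0.625 nM LMPTP-A final; reagent: OMFP substrate, 400 µM final; compound dosing: 20 µM single dose, 3% DMSO; incubation: 50 min dark incubation at room temperature; measured by: endpoint fluorescence intensity from OMFP dephosphorylation; measure: % inhibition relative to no-enzyme and uninhibited control wells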
# SUMO1-SIM PPI = modulators of SUMO1 protein-protein interactions, primary screen, biochemical, uHTS; Small ubiquitin-related modifier 1 (Homo sapiens), P63165; SUMO1 binding to a labelled peptide, TR-FRET, 1 h; inhibition, % at 20 µM; 0.33% of 360,000 active; AID 602429, 2012; in the data active = inhibition above about 37%
# Target sequence (P63165 whole entry, looked up): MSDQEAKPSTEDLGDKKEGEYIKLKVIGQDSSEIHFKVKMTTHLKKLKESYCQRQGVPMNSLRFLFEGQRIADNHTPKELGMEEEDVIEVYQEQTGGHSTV
# UBC9 SUMO inh = inhibitors of in vitro SUMOylation cascade, primary screen, biochemical, HTRF, uHTS; HTRF SUMOylation assay, SAE1/SAE2 + UBC9; inhibition, % at 35 µM; 0.36% of 290,000 active; AID 2006, 2009; in the data active = inhibition above about 50%, passing the limit was not always enough
# Target sequence (P63279 whole entry, looked up): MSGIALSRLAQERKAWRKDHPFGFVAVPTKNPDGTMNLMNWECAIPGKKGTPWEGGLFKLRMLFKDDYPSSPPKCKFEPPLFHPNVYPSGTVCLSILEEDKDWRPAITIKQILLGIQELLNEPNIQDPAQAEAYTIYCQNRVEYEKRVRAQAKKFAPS
# DNMT1 block = human DNMT1 methyltransferase inhibitors, primary screen, biochemical, molecular beacon, fluorescence, HinP1I cleavage, uHTS. AID 588458, 2011. 0.83% of 360,000 active. inhibition (reported as % activation of signal), % at 10 µM; in the data active = inhibition above about 50%
# Scp-1 conf = Scp-1 phosphatase inhibitors, retest, confirmation, biochemical, colorimetric, single concentration | recombinant SCP-1 catalytic domain, phosphate release, malachite green absorbance | 61% of 2,500 active | shares compounds with Scp1 inh | AID 540281, 2011 | inhibition, % at 20 µM;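 also: plate controls were DMSO with enzyme for no effect and buffer wells lacking enzyme for full effect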
# MG interference = colorimetric readout interference by compounds, confirmation, artefact control for Scp-1 inhibitor project, biochemical, single concentration | shares compounds with Scp1 inh | 2,500 tested, under 10 active | Colorimetric interference counterscreen, malachite green absorbance 630 nm | apparent inhibition (interference), % at 20 µM;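 also: compounds added after enzyme reaction finished so only phosphate colour detection is probed; plate controls were DMSO wells with completed Scp-1 reaction for no effect and substrate wells lacking enzyme for full effect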
# Scp1 DSF = Scp-1 binding by thermal shift, confirmation, orthogonal assay for Scp-1 inhibitor project, biophysical, differential scanning fluorimetry. thermal shift relative to vanadate control, % at 40 µM. shares compounds with Scp1 inh. AID 540329, 2011. 25% of 1,500 active. Recombinant SCP1, Sypro Orange thermal shift Tm;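 active = substances whose mean melting-temperature shift, as a percentage of the reference inhibitor's shift, reaches about 5.3%, limit read from the data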;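 also: 0% = Tm of DMSO wells and 100% = Tm with sodium orthovanadate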
# An asterisk follows results filed as active; . = no result given. Rows were chosen to be rich in hits. Some 1.9% of all compounds tested hit in one or more screens of this group.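 The calls were made as follows, unless noted: active = inhibition of at least 30% at 20 µM; inactive = the rest.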
SMILES,Scp1 inh,STEP inh,LMPTP block,SUMO1-SIM PPI,UBC9 SUMO inh,DNMT1 block,Scp-1 conf,MG interference,Scp1 DSF
C/C(=N\NC(=O)c1cc(O)ccc1O)c1cccc(NC(=O)c2cccc(Cl)c2)c1,1,2,7,20,15,-10,.,.,.
COc1ccc(C(=O)N(NC(=O)Oc2ccccc2)C(C)(C)C)cc1,2,-2,0,16,16,2,.,.,.
CC(Nc1cc(N2CCN(C(=O)C(C)(C)C)CC2)ccc1[N+](=O)[O-])c1ccccc1 (stereo not drawn),53*,3,6,-19,2,-4,-21,-24,.
NC(COCc1ccccc1)c1csc(Nc2ccccn2)n1 (stereo not drawn),.,1,0,4,.,-3,.,.,.
Cc1cccn2c(=O)c3cc(C#N)c(=NC(=O)c4ccccc4)n(Cc4ccco4)c3nc12,87*,5,29,13,.,25,1,-21,.
Cc1nnc(NC(=O)COc2ccc3c(C)cc(=O)oc3c2)s1,71*,3,1,32,25,9,65*,-8,2
CCNC(=O)c1cccc(NC(=O)CN2C(=O)NC3(CCCCC3)C2=O)c1,-2,1,0,-2,.,4,.,.,.
O=[N+]([O-])c1ccc(Cl)c(-c2ccc(/C=N/n3cnnc3)o2)c1,62*,10,4,-19,5,7,52*,-13,2
COc1ccc(/C=C/C(=O)N(Cc2ccccc2)c2ccccn2)cc1OC,-5,0,-2,2,-1,3,.,.,.
Cc1cc(=O)oc2cc(OCC(=O)N3c4ccccc4NC(=O)C3(C)C)ccc12,62*,-2,6,3,.,24,42*,-22,-12
CSCCC(NS(=O)(=O)c1ccc(Cl)cc1)C(=O)OCc1c(Cl)cccc1Cl (stereo not drawn),-6,-5,1,0,-15,-1,.,.,.
C[C@H](CO)N1C[C@H](C)[C@@H](CN(C)S(=O)(=O)c2ccccc2)Oc2ccc(NC(=O)Nc3ccccc3)cc2C1=O,59*,-2,0,3,.,-8,5,-5,.
COc1ccccc1Oc1nc2c(c(=O)n(Cc3ccccc3F)c(=O)n2C)n1C,68*,-2,0,3,41,-3,1,0,.
O=C(Cn1cc(COc2ccc(C(=O)c3ccccc3)cc2)nn1)c1ccc(O)cc1,-14,-5,0,5,.,39,.,.,.
CC1(C(O)(C#CC[N+]2(C)CCCCC2)c2ccccc2)CCCC1 (stereo not drawn),98*,-1,0,0,1,-2,94*,-8,-7
CCC(CC)c1nnc(NC(=O)COc2ccc3c(C)cc(=O)oc3c2)s1,18,-10,2,-2,11,7,.,.,.
COC(=O)c1cc2n(n1)CCN(Cc1ccc(F)cc1)C2=O,-3,1,-2,-2,13,-2,.,.,.
CCOC(=O)N1CCN(CC(=O)Nc2nc3ccc(OC)cc3s2)CC1,-3,0,-1,4,-11,0,.,.,.
CO[C@@]1(NC(=O)Cc2cccs2)C(=O)N2C(C(=O)O)=C(COC(N)=O)CS[C@@H]21,52*,5,-1,8,22,6,41*,-10,2
Cc1cc(Nc2ccccc2)n(-c2ccc(Br)cc2)n1,54*,-5,3,1,-10,-8,-16,-12,.
O=c1c2ccccc2sn1-c1cc(S(=O)(=O)N2CCOCC2)ccc1N1CCCC1,88*,-3,-1,8,-2,-8,55*,-19,-64
Cn1c(NCCCO)nc2c1c(=O)n(Cc1ccccc1F)c(=O)n2C,-2,-4,0,6,9,0,.,.,.
COC(=O)/C=C/c1ccccc1S(=O)(=O)N(Cc1ccccc1)Cc1ccco1,73*,2,1,1,12,24,30,-26,.
C=CCn1c(SCC(=O)NCCOC)nc2scc(-c3ccco3)c2c1=O,52*,1,2,15,33,7,16,-25,.
COc1cc(-c2nnc(COC(=O)c3ccc(C)o3)o2)cc(OC)c1OC,59*,13,6,8,.,36,47*,1,-3
SMILES,Scp1 inh,STEP inh,LMPTP block,SUMO1-SIM PPI,UBC9 SUMO inh,DNMT1 block,Scp-1 conf,MG interference,Scp1 DSF
Cc1ccc(S(=O)(=O)Nc2csc(C)c2C(=O)O)cc1,61*,.,.,.,18,.,59*,-5,15*
Cc1noc(C)c1NC(=O)N(C)C[C@H]1Oc2ccc(NC(=O)Nc3ccc(C(F)(F)F)cc3)cc2C(=O)N([C@H](C)CO)C[C@@H]1C,-4,-4,0,6,.,2,.,.,.
COCCN1C[C@@H](CO)O[C@@H](n2cnc3c(N4CCN(c5ccccc5)CC4)ncnc32)C1,.,0,0,-2,.,3,.,.,.
Cc1ccc(-n2cc(CN(C)Cc3nccn3C)c(-c3ccc(F)cc3)n2)cc1,-7,-8,1,4,6,-4,.,.,.
COc1ccc(/C=N/NC(=O)c2ccc(NC(=O)c3cccc([N+](=O)[O-])c3)cc2)c(OC)c1,-3,0,0,8,2,-26,.,.,.
CCCCn1nnc(NC(=O)Cc2ccc(Cl)cc2)n1,20,-1,-3,-7,1,1,.,.,.
CC(C)OCCCNC(=O)CNC(=O)c1ccc(Cl)c(Cl)c1,-4,-3,-2,-1,9,0,.,.,.
Cc1ccc(Cl)cc1NC(=O)Nc1c(C)n(C)n(-c2ccccc2)c1=O,76*,-4,0,7,11,0,-18,-14,.
CC(C(=O)Nc1ccc([N+](=O)[O-])cc1Cl)N1CCN(S(=O)(=O)c2cccs2)CC1 (stereo not drawn),5,0,1,-10,.,-7,.,.,.
